Active and inactive are the calls of the source.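 How the source made its calls, unless noted: active means inhibition above 20% together with a positive visual image hit; inconclusive means visual image hit but inhibition not above 20%; inactive means no visual image hit.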
How the values were obtained:
[1] = inhibitors of TNFa-induced NFkB p65 translocation, primary screen, imaging, HUVEC, MLSMR starter and 10KST1 sets (AID 438); details: HUVEC TNFa-induced p65 nuclear translocation; cell count: measured here: nuclei count (cytotoxicity indicator), at 2.08 µM; inhibition: at 2 µM, stronger effect = higher value, 0% TNFa-plus-vehicle, 100% no-TNFa wells;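 further: compound added about 3h40 before a 20 min TNFalpha stimulation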;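 on inhibition: signal is the nuclear over cytoplasmic p65 intensity ratio per well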
[2] = inhibitors of mutant huntingtin aggregation, primary screen, imaging, exon1htt(103Q)mCFP cells, high-content imaging (AID 483;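 active means visual image review flags a hit and inhibition of aggregation exceeds 20%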;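 further: compound exposure lasted 3 days before fixation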;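 on nuclei count: percent of the per-plate median nuclei count of sample wells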); details: exon1htt(103Q)mCFP cell line, aggregate imaging, at 2 µM; inhibition of aggregation: stronger effect = higher value; nuclei count: measured here: cell count, toxicity
[3] = inhibitors of E-selectin induction by TNFa, primary screen, imaging, HUVEC, immunofluorescence, MLSMR starter and 10KST1 sets (AID 487;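 active means visually confirmed hit in the image check and inhibition above 20%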;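 on inhibition: signal is fraction of cell area covered by stained E-selectin grains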;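 on nuclei count: 100% = median nuclei count of all wells on the same plate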); details: HUVEC TNFalpha-induced E-selectin immunofluorescence imaging, at 2 µM; inhibition: stronger effect = higher value; nuclei count: measured here: cell number, toxicity
[4] = target: Voltage-gated potassium channel subunit beta-2 (Rattus norvegicus) (UniProt P62483); assay: KvBeta enzyme negative modulators, primary screen, biochemical, NADPH fluorescence (AID 622;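 active means fluorescence slope higher than the sample average by over 3 SD, cut at about -0.22 in these data, passing the limit was not always enough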;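 further: slope of raw intensity against log time taken from 70 to 1610 s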); details: recombinant KvBeta, 4-cyanobenzaldehyde reduction, at 10 µM, stronger effect = higher value
Voltage-gated potassium channel subunit beta-2 (Rattus norvegicus), sequence (P62483 whole entry, looked up): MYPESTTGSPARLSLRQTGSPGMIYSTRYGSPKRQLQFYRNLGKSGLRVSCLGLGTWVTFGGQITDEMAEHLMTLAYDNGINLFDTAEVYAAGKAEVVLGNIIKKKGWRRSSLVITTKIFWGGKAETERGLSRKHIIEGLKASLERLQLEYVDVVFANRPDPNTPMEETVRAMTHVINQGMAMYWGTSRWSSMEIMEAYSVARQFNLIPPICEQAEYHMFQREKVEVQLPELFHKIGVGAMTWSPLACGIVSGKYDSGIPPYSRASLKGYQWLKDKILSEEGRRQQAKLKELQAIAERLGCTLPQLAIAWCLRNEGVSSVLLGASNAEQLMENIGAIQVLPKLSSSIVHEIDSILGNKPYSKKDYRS

[5] = target: Voltage-gated potassium channel subunit beta-2 (Rattus norvegicus) (UniProt P62483); assay: KvBeta positive modulators, primary screen, biochemical, NADPH fluorescence (AID 623;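 active means NADPH fluorescence slope more negative than the mean of all samples by about 3 SD, 99.7% confidence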;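 further: fluorescence intensity change per second fitted from 20 to 320 s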); details: Recombinant KvBeta, NADPH fluorescence decrease slope, 10 min; at 10 µM; stronger effect = lower value
[6] = target: Muscarinic acetylcholine receptor M4 (Homo sapiens) (UniProt P08173); assay: compounds altering M4/GIRK thallium flux, either direction, primary screen, M4 allosteric agonist project, cell-based, HEK293 M4/GIRK, BTC-AM (AID 625;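 active means fluorescence slope after compound addition differing from the mean of all tested samples at 99.7% confidence, mostly higher but some lower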;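 further: thallium influx through GIRK channels coupled to M4 in HEK293 cells with BTC-AM dye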); details: at 10 µM, actives lie on both sides
Muscarinic acetylcholine receptor M4 (Homo sapiens), sequence (P08173 whole entry, looked up): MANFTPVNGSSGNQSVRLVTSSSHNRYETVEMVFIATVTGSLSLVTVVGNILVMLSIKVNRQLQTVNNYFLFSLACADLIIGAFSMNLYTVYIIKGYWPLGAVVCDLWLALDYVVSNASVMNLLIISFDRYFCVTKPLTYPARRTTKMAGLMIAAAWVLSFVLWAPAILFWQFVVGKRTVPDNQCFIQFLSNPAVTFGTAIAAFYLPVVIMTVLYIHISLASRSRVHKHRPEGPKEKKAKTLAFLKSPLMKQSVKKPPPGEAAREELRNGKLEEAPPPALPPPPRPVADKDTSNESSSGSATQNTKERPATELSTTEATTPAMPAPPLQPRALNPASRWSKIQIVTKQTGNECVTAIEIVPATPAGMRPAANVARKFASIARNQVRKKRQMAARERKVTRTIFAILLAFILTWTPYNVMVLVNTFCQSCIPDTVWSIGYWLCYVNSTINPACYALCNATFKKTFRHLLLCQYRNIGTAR
Summary of the method: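 Material: M4/GIRK1/GIRK2 stable HEK293 cell line. Medium: pH 7.3 thallium assay buffer. Dosing: single compound concentration, 10 µM final. Schedule: 1 h dye loading, 2 min kinetic read. Measured by: kinetic fluorescence with BTC-AM dye. Read-out: post-addition slope, 15–24 s, of baseline-normalized fluorescence. Benchmarks: carbachol and DMSO controls.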

[7] = inhibitors of Sendai virus-induced IRF3 signaling, primary screen, TLR/RLR signaling modifier project, cell-based, Sendai virus stimulus, luciferase, 10K MLSCN set (AID 602276;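 active means inhibition at or above 50% at 10 µM; inactive means inhibition below 50%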;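 further: firefly luciferase from ISG56 promoter only with Renilla not read in this screen; 0% = Sendai virus plus DMSO and 100% = medium plus DMSO without virus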); details: HEK293 RL24 IRF3 luciferase reporter, at 10 µM, stronger effect = higher value
[8] = inhibitors of poly I:C-induced TLR3 signaling, primary screen, cell-based, poly I:C stimulus, luciferase, 10K MLSCN set (AID 602277;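 active means inhibition of the reporter signal at or above 50%; inactive means inhibition below 50%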); details: HEK293-TLR3 RL24 IRF3 luciferase reporter, at 10 µM, stronger effect = higher value

| SMILES | cell count [1] | inhibition [1] | inhibition of aggregation [2] | nuclei count [2] [%] | inhibition [3] | nuclei count [3] [%] | fluorescence slope [4] | NADPH fluorescence slope [5] | fluorescence slope [6] | inhibition [7] | inhibition [8] |
| --- | --- | --- | --- | --- | --- | --- | --- | --- | --- | --- | --- |
| Cc1ccc(-c2cc(C(F)F)nc(NCc3cccnc3)n2)cc1 | 590 | -26.5% (inactive) | -44.3% (inactive) | 81.9 | -97.8% (inactive) | 118 | -0.467 (inactive) | -1.4e-06 (inactive) | 0.00586 (inactive) | 7% (inactive) | -13.6% (inactive) |
| COc1ccc(CN2C(=O)C(O)(CC(=O)c3c(C)n[nH]c3C)c3ccccc32)cc1OC (stereo not drawn) | 264 | -12.6% (inactive) | -2.3% (inactive) | 92.8 | -27.7% (inactive) | 97.3 | -0.481 (inactive) | -4.5e-05 (inactive) | 0.00507 (inactive) | 15.2% (inactive) | 9.8% (inactive) |
| COC(=O)CN(c1ccc2c(c1)OCO2)S(C)(=O)=O | 356 | -0.3% (inactive) | 17.1% (inactive) | 81.1 | 62.9% (inactive) | 49.1 | -0.482 (inactive) | -2.7e-06 (inactive) | 0.00639 (inactive) | 8.14% (inactive) | 8.67% (inactive) |
| O=C(c1ccccc1)c1coc2ccc(O)c(CN3CCOCC3)c12 | 651 | -5.8% (inactive) | 8.4% (inactive) | 77.4 | 1.5% (inactive) | 102 | -0.577 (inactive) | 3.5e-06 (inactive) | 0.00407 (inactive) | 14.5% (inactive) | 18.2% (inactive) |
| Cc1[nH]c(=O)[nH]c(=O)c1S(=O)(=O)N1CCN(c2cccc(Cl)c2)CC1 | 799 | 4.2% (inactive) | -23.7% (inactive) | 104 | -160% (inactive) | 126 | -0.567 (inactive) | -1.8e-05 (inactive) | 0.0059 (inactive) | -13.2% (inactive) | -11.6% (inactive) |
| COc1ccc(S(=O)(=O)N2CCN(C3CCCCCCC3)CC2)cc1 | 360 | 2% (inactive) | 5.1% (inactive) | 105 | -8.4% (inactive) | 108 | -0.533 (inactive) | -5.6e-05 (inactive) | 0.00334 (inactive) | 16.2% (inactive) | 24.3% (inactive) |
| c1ccc2[nH]c(CSc3nnc(-c4ccncc4)o3)nc2c1 | 388 | -5% (inactive) | 5.8% (inactive) | 83 | -20.9% (inactive) | 90.8 | -0.497 (inactive) | 1e-06 (inactive) | 0.00421 (inactive) | 7.74% (inactive) | 13.2% (inactive) |
| COc1ccc(N(CC(=O)N2c3ccccc3CC2C)S(=O)(=O)c2c(C)noc2C)cc1 (stereo not drawn) | 539 | -5.8% (inactive) | -18.3% (inactive) | 118 | -62.5% (inactive) | 116 | -0.395 (inactive) | 9.4e-05 (inactive) | 0.00594 (inactive) | 14.5% (inactive) | 30.9% (inactive) |
| O=C1CN(c2ccccc2F)C(=O)CN1c1ccccc1F | 330 | -2.3% (inactive) | -2.1% (inactive) | 97.5 | -61.6% (inactive) | 89.8 | -0.476 (inactive) | -3.1e-05 (inactive) | 0.00583 (inactive) | 14.9% (inactive) | 14.3% (inactive) |
| O=C(O)c1cc(/C=N\O)ccc1OCc1ccccc1 | 697 | -6.9% (inactive) | 2.9% (inactive) | 112 | -30.9% (inactive) | 104 | -0.545 (inactive) | -1.3e-05 (inactive) | 0.007 (inactive) | -0.244% (inactive) | 11.6% (inactive) |
| CCNc1nc(N2CCCCC2)nc(-n2nnc(C(=O)OCC)c2C)n1 | 550 | -5.3% (inactive) | 1.6% (inactive) | 92.5 | 27.7% (inactive) | 66.8 | -0.613 (inactive) | -6.3e-05 (inactive) | 0.00368 (inactive) | -2.26% (inactive) | 4.91% (inactive) |
| CCc1nnc(NC(=O)OCc2ccccc2)s1 | 414 | 8.1% (inactive) | 0.2% (inactive) | 99.3 | -59.3% (inactive) | 120 | -0.579 (inactive) | -1.5e-05 (inactive) | 0.00857 (inactive) | -17.2% (inactive) | -43.4% (inactive) |
| CC1(C)CC(=O)C(C=NCCc2ccc(S(N)(=O)=O)cc2)=C(O)C1 | 601 | -6.1% (inactive) | -14.5% (inactive) | 114 | -11.3% (inactive) | 102 | -0.426 (inactive) | -8.3e-05 (inactive) | 0.00589 (inactive) | 13.2% (inactive) | 20.3% (inactive) |
| CCOCCCNCC(=O)N1CCN(S(=O)(=O)c2ccc(C)cc2)CC1 | 642 | 19.3% (inactive) | -0.2% (inactive) | 94.5 | -61.6% (inactive) | 131 | -0.614 (inactive) | 1.2e-05 (inactive) | 0.00526 (inactive) | 7.31% (inactive) | 27.6% (inactive) |
| COc1ccc(-c2noc(COc3ccc4ccccc4c3Br)n2)cc1OC | 565 | 14.8% (inactive) | -29.8% (inactive) | 109 | 8.2% (inactive) | 104 | -0.564 (inactive) | -3e-05 (inactive) | 0.00985 (inactive) | -38.1% (inactive) | -45.2% (inactive) |
| O=C(c1ccco1)N1CCN(C(=O)c2ccc(Cn3cc(Br)cn3)o2)CC1 | 371 | 2.6% (inactive) | 9.6% (inactive) | 102 | -21.6% (inactive) | 105 | -0.456 (inactive) | -4.2e-05 (inactive) | 0.00591 (inactive) | 13.3% (inactive) | 12.9% (inactive) |
| O=C(Nc1cccnc1)Nc1ccc2c(c1)OCO2 | 420 | 0.8% (inactive) | -14.9% (inactive) | 121 | 6% (inactive) | 51.1 | -0.418 (inactive) | 6.4e-06 (inactive) | 0.00717 (inactive) | -19.2% (inactive) | -53.4% (inactive) |
| COc1cccc(OCCOCCN(C)CCO)c1 | 313 | 1.5% (inactive) | 19.1% (inactive) | 85.9 | 41.3% (inactive) | 88.1 | -0.532 (inactive) | -2.5e-05 (inactive) | 0.00575 (inactive) | -3.56% (inactive) | 14.6% (inactive) |
| COCn1c(COc2ccccc2)nc2ccccc21 | 478 | 9.6% (inactive) | -10.6% (inactive) | 114 | 29% (inactive) | 123 | -0.248 (inactive) | -1.5e-05 (inactive) | 0.00599 (inactive) | -20.6% (inactive) | -112% (inactive) |
| CCCCCc1c(O)c2ccccc2[nH]c1=O | 596 | -9.8% (inactive) | -15.9% (inactive) | 109 | -4.6% (inactive) | 87 | -0.565 (inactive) | -9.6e-05 (inactive) | 0.00337 (inactive) | 11.7% (inactive) | 13.8% (inactive) |
| Nc1nnc(SCCOc2ccccc2)s1 | 417 | -0.9% (inactive) | 2.2% (inactive) | 108 | -70% (inactive) | 98.8 | -0.535 (inactive) | -1.2e-05 (inactive) | 0.00525 (inactive) | -8.16% (inactive) | -14% (inactive) |
| CC(C)=CCSc1nnc(CCNC(=O)OC(C)(C)C)o1 | 391 | 14.5% (inactive) | 17.1% (inactive) | 90 | 22.3% (inactive) | 95.7 | -0.402 (inactive) | 8.7e-05 (inactive) | 0.00571 (inactive) | 9.62% (inactive) | 12.6% (inactive) |
| C=CCSc1ncccc1C(=O)O | 709 | 6.9% (inactive) | -8.1% (inactive) | 108 | -36.4% (inactive) | 111 | -0.556 (inactive) | -6.2e-05 (inactive) | 0.00662 (inactive) | -12.7% (inactive) | -3.04% (inactive) |
| Cc1nc2sc3c(c2c(=O)o1)CCC3 | 619 | 2.1% (inactive) | -0.2% (inactive) | 108 | 0.3% (inactive) | 93.8 | -0.511 (inactive) | -0.000121 (inactive) | 0.00356 (inactive) | 16.2% (inactive) | 22.8% (inactive) |
| O=C(Nc1ccc(Cl)cc1)C1CC=CCC1C(=O)OCC(F)(F)C(F)F (stereo not drawn) | 628 | 8.2% (inactive) | 31.1% (inactive) | 88 | -17.6% (inactive) | 96.7 | -0.319 (inactive) | -7e-05 (inactive) | 0.00812 (inactive) | 11.2% (inactive) | 3.19% (inactive) |
| CCOC(=O)CSc1nnc(CNC(=O)c2ccc(OC)c(OC)c2)n1C | 375 | -8.2% (inactive) | -1.1% (inactive) | 82 | -73% (inactive) | 128 | -0.578 (inactive) | -2.7e-05 (inactive) | 0.00863 (inactive) | 4.54% (inactive) | 21.4% (inactive) |
| c1ccc2c3nnc4n(c-3nc2c1)CCCS4 | 472 | 4.1% (inactive) | 0.4% (inactive) | 101 | 17.9% (inactive) | 112 | -0.444 (inactive) | -2.5e-05 (inactive) | 0.00387 (inactive) | -12.6% (inactive) | -19.6% (inactive) |
| CCOC(=O)c1[nH]c2ccccc2c1NC(=O)c1ccco1 | 671 | -8.6% (inactive) | 4.2% (inactive) | 87.8 | 52.3% (inactive) | 102 | -0.332 (inactive) | -6.5e-05 (inactive) | 0.00748 (inactive) | 17.1% (inactive) | 21.7% (inactive) |
